The values that follow come from the M2OR odorant receptor database.

Conditions in all cases: stereoisomer not certain
Test [1] concerns the target T1, OR5M3 (Homo sapiens) (UniProt Q8NGP4).
T1 sequence (whole entry): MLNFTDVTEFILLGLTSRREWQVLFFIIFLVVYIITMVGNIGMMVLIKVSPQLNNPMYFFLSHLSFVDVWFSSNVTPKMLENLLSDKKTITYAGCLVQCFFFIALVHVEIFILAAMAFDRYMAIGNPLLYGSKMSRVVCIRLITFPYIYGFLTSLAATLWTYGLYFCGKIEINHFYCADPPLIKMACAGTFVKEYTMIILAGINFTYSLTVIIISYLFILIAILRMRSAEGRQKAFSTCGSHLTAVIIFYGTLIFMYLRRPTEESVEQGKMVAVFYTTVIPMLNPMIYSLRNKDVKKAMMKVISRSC
The method, boiled down: (§1)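 Whether a receptor–molecule pair is responsive (active) rests on the original authors' judgment that its measured signal was statistically different from baseline. Pairs without that judgment are non-responsive (inactive). Sources used varied assay methods, commonly transient luciferase assays in mammalian cell lines.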

Test [2] has as its target OR5M10 (Homo sapiens) (UniProt Q6IEU7). An outline of the steps: as §1
The target of test [3] is OR5M11 (Homo sapiens) (UniProt Q96RB7). The method, boiled down: as §1
The target of test [4] is OR5M8 (Homo sapiens) (UniProt Q8NGP6). The method, boiled down:
as §1

The target of test [5] is OR5M9 (Homo sapiens) (UniProt Q8NGP3). An outline of the steps: as §1
Test [6] addresses OR5P2 (Homo sapiens) (UniProt Q8WZ92). An outline of the steps: as §1
Test [7] relates to OR5M1 T295R M301I. An outline of the steps: as §1
In test [8] the test system is OR5M3 N3Y A156T. The method, boiled down: as §1
In test [9] the test system is OR5MA L2F C311H. The method, boiled down: as §1
In test [10] the test system is OR5MA L2F Q54H C311H. An outline of the steps:
as §1
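Note: active if original authors judged signal statistically different from baseline.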

Sequence of OR5P2 (Homo sapiens) (Q8WZ92 whole entry): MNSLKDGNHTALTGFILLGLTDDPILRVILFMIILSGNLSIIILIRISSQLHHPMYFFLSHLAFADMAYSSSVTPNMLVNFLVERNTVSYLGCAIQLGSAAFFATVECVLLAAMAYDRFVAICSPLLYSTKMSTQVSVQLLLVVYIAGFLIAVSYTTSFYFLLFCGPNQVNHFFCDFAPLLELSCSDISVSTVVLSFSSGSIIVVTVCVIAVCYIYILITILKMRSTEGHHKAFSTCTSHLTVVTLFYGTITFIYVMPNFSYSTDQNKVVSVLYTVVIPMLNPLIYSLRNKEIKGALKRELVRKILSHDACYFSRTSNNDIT
Sequence of OR5M8 (Homo sapiens) (Q8NGP6 whole entry): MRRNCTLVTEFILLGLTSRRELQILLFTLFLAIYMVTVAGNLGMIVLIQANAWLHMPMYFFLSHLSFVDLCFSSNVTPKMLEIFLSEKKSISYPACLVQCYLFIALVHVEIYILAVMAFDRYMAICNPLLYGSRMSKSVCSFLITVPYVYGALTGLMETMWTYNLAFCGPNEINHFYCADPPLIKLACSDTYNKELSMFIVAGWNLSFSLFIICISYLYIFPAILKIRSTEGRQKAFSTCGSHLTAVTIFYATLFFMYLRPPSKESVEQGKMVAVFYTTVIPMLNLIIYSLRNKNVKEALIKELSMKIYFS
Sequence of OR5M9 (Homo sapiens) (Q8NGP3 whole entry): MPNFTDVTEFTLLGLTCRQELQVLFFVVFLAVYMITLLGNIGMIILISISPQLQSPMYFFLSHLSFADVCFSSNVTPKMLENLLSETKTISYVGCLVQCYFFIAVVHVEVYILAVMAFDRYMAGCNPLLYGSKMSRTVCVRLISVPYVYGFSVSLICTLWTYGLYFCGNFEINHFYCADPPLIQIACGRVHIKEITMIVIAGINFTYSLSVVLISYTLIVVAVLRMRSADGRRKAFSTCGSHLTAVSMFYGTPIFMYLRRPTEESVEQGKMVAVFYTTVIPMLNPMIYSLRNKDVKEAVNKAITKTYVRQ
Sequence of OR5M10 (Homo sapiens) (Q6IEU7 whole entry): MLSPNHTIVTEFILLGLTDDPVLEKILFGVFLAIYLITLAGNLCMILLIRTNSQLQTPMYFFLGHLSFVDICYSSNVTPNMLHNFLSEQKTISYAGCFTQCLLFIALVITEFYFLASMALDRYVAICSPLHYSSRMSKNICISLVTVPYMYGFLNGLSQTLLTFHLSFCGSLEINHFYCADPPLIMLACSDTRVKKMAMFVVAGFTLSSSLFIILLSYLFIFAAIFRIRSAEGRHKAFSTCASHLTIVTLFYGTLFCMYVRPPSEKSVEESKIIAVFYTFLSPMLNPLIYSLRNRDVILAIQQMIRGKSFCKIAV
Sequence of OR5M11 (Homo sapiens) (Q96RB7 whole entry): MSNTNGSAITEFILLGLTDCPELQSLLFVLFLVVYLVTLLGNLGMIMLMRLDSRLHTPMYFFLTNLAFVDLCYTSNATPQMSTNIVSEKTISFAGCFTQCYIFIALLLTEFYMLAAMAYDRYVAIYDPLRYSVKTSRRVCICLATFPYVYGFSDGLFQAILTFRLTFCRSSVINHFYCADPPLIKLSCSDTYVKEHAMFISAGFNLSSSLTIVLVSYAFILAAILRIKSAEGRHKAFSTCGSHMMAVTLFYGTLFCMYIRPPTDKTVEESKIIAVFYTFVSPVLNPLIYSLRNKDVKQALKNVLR

Take `Cc1ccccc1O`: in test [1], the “odorant receptor agonist call” value was “inactive”.

As to `CSSC`, the “odorant receptor agonist call” value in test [1] was “inactive”.

On to `Cc1c([N+](=O)[O-])c(C)c([N+](=O)[O-])c(C(C)(C)C)c1[N+](=O)[O-]`, for which the “odorant receptor agonist call” value in test [2], in test [3], in test [1], in test [4], in [5] and in test [6] was “inactive” each time.

Consider `SCc1ccco1`, for which the “odorant receptor agonist call” value in [1] was “inactive”.

Take `CCOC(=O)Cc1ccccc1`: the “odorant receptor agonist call” value in test [1] is “inactive”.

With `NCC(=O)c1ccccc1`, the “odorant receptor agonist call” value in test [1] is “inactive”.

Turning to `O=Cc1ccc2c(c1)OCO2`, the “odorant receptor agonist call” value in test [1] was “inactive”.

Regarding `Cc1ccc(O)c(C)c1`, in test [1], the “odorant receptor agonist call” value was “inactive”.

`C=CCOC(=O)Cc1ccccc1`: the “odorant receptor agonist call” value in [7], in test [2], in test [3], in test [1], in test [8] and in test [4] was “inactive” throughout. The “odorant receptor agonist call” value in test [5], in [9], in test [10] and in [6] was “inactive” each time.

Consider `COc1ccc(C=O)cc1`, for which, in test [1], the “odorant receptor agonist call” value was “inactive”.

With `C=CCSSCC=C`, the “odorant receptor agonist call” value in [1] was “inactive”.

For `C=CCc1ccc(OC)cc1`, the “odorant receptor agonist call” value in [1] is “inactive”.
